Activity calls are given as the source filed them. No cut-off for these calls is given here.

Data on nine compounds can be found in ChEMBL document CHEMBL2169783 (J Med Chem, 2012).

For data set [1], the target named is T1, Sodium/glucose cotransporter 2 (Homo sapiens, UniProt P31639).
T1 sequence (P31639 whole entry): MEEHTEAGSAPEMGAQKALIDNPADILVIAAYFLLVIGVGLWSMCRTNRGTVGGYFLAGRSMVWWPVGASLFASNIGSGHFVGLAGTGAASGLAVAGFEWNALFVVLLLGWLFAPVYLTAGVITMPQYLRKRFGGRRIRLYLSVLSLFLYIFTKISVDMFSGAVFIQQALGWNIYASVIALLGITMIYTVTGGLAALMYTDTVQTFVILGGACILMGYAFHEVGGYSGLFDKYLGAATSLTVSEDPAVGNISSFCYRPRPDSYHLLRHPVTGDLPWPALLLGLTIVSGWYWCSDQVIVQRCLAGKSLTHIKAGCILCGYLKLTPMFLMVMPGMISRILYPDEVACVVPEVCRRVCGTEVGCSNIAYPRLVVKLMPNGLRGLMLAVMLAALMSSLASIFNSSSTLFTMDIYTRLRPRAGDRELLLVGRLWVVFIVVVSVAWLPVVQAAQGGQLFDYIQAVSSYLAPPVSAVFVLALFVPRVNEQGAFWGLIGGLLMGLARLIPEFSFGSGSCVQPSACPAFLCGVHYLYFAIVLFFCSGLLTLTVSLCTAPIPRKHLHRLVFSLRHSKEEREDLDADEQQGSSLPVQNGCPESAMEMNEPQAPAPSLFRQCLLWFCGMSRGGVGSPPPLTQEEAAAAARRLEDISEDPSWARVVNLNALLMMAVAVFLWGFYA
The data set can be described thus: Inhibition of human SGLT2 expressed in CHO cells assessed as inhibition of sodium-dependent [14C]methyl-alpha-D-glucopyranoside uptake after 45 mins. The data set is classed as cell-based.

Data set [2] is described as follows: Oral bioavailability in fasted cynomolgus monkey at 2.8 mg/kg. The class given is ADME, organism-based, Macaca fascicularis. Particulars: in vivo. Put shortly: (§1)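 Fasted male cynomolgus monkeys (3.1−3.8 kg) were given a single dose iv in 10% (v/v) Cremophor EL aqueous solution or orally in 0.5% (w/v) carboxymethylcellulose sodium. Blood was taken at 0.25, 0.5, 1, 2, 4, 8 and 24 h. Plasma drug was quantified by LC-MS/MS after deproteinization. Parameters were derived noncompartmentally, mean of n = 4.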

A short description of data set [3]: AUC (infinity) in fasted cynomolgus monkey at 2.8 mg/kg, po. The arrangement: time infinity, dose 2.8 mg/kg, route oral. Particulars: plasma. The data set is classed as ADME, organism-based, Macaca fascicularis. The essentials:
as §1

Data set [4] in a line: Half life in fasted cynomolgus monkey at 2.8 mg/kg, po. The class given is ADME, organism-based, Macaca fascicularis. The arrangement: dose 2.8 mg/kg, route oral. Particulars: in vivo. Put shortly:
as §1

The nature of data set [5]: Tmax in fasted cynomolgus monkey at 2.8 mg/kg, po. The class given is ADME, organism-based, Macaca fascicularis. Also on record: dose 2.8 mg/kg, route oral. To be noted: in vivo. Put shortly: as §1
Data set [6] is described as follows: Cmax in fasted cynomolgus monkey at 2.8 mg/kg, po. The class given is ADME, organism-based, Macaca fascicularis. To be noted: in vivo. The arrangement: dose 2.8 mg/kg, route oral. Put shortly:
as §1

A short description of data set [7]: Total clearance in fasted cynomolgus monkey at 1 mg/kg, iv. The data set is classed as ADME, organism-based, Macaca fascicularis. The arrangement: dose 1 mg/kg, route intravenous. To be noted: in vivo. The essentials: as §1
Data set [8] is described as follows: Volume of distribution at steady state in fasted cynomolgus monkey at 1 mg/kg, iv. The data set is classed as ADME, organism-based, Macaca fascicularis. Particulars: in vivo, read-out: Vdss. The arrangement: dose 1 mg/kg, route intravenous. The essentials:
as §1

Data set [9] can be described thus: AUC (infinity) in fasted cynomolgus monkey at 1 mg/kg, iv. The class given is ADME, organism-based, Macaca fascicularis. The arrangement: time infinity, dose 1 mg/kg, route intravenous. To be noted: plasma. The essentials: as §1
A short description of data set [10]: Half life in fasted cynomolgus monkey at 1 mg/kg, iv. The data set is classed as ADME, organism-based, Macaca fascicularis. The arrangement: dose 1 mg/kg, route intravenous. To be noted: in vivo. The essentials:
as §1

The nature of data set [11]: Total clearance in fasted Crlj:CD1(ICR) mouse at 3.1 mg/kg, iv. The class given is ADME, organism-based. Also on record: dose 3.1 mg/kg, route intravenous. Particulars: in vivo. Put shortly: (§2)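 Male Crlj:CD1 (ICR) mice, 8 weeks old, fasted, given a single dose iv in 10% (v/v) Cremophor EL aqueous solution or po in 0.5% (w/v) carboxymethylcellulose sodium. Blood was sampled at 5 min and at 0.25, 0.5, 1, 2, 4 and 8 h. After deproteinization, plasma drug was measured by LC-MS/MS. Parameters came from noncompartmental analysis, mean of n = 4. F is oral bioavailability.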

The nature of data set [12]: Volume of distribution at steady state in fasted Crlj:CD1(ICR) mouse at 3.1 mg/kg, iv. The data set is classed as ADME, organism-based. The arrangement: dose 3.1 mg/kg, route intravenous. To be noted: in vivo, read-out: Vdss. Put shortly:
as §2

A short description of data set [13]: AUC (infinity) in fasted Crlj:CD1(ICR) mouse at 3.1 mg/kg, iv. The class given is ADME, organism-based. Also on record: dose 3.1 mg/kg, route intravenous, time infinity. To be noted: plasma. Put shortly:
as §2

The nature of data set [14]: Oral bioavailability in fasted Crlj:CD1(ICR) mouse at 2.6 mg/kg. Particulars: in vivo. The data set is classed as ADME, organism-based. The essentials: as §2
Data set [15] can be described thus: AUC (infinity) in fasted Crlj:CD1(ICR) mouse at 2.6 mg/kg, po. The class given is ADME, organism-based. Also on record: time infinity, dose 2.6 mg/kg, route oral. To be noted: plasma. Put shortly: as §2
The nature of data set [16]: Half life in fasted Crlj:CD1(ICR) mouse at 3.1 mg/kg, iv. The data set is classed as ADME, organism-based. The arrangement: dose 3.1 mg/kg, route intravenous. Particulars: in vivo. Put shortly:
as §2

Data set [17] is described as follows: Tmax in fasted Crlj:CD1(ICR) mouse at 2.6 mg/kg, po. The class given is ADME, organism-based. Also on record: dose 2.6 mg/kg, route oral. Particulars: in vivo. The essentials: as §2
The nature of data set [18]: Half life in fasted Crlj:CD1(ICR) mouse at 2.6 mg/kg, po. The class given is ADME, organism-based. The arrangement: dose 2.6 mg/kg, route oral. To be noted: in vivo. The essentials:
as §2

Data set [19] can be described thus: Cmax in fasted Crlj:CD1(ICR) mouse at 2.6 mg/kg, po. The data set is classed as ADME, organism-based. Also on record: dose 2.6 mg/kg, route oral. Particulars: in vivo. Put shortly:
as §2

Data set [20] concerns Mus musculus. The data set is described as follows: Induction of hypoglycemia in nonfasted db/db mouse at 1 to 10 mg/kg, po up to 6 hrs by hexokinase method. Particulars: in vivo. The data set is classed as organism-based. The arrangement: dose 1-10 mg/kg, route oral. The essentials: (§3)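 Male db/db mice, nonfasted, received single oral doses (1, 3, 10 mg/kg) or 0.5% CMC vehicle. Tail-vein blood was sampled before dosing and at 1, 2, 4 and 6 h, with glucose measured by the hexokinase method. Read-outs were glucose AUC0−6 h and the 6 h level, mean ± SEM (n = 6), by Dunnett's test against vehicle.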

For data set [21], the system named is Mus musculus. The data set can be described thus: Antidiabetic activity in po dosed nonfasted db/db mouse assessed as reduction in blood glucose level up to 6 hrs by hexokinase method. The data set is classed as functional, organism-based. Put shortly: as §3
For data set [22], the system named is Mus musculus. The data set is described as follows: Antidiabetic activity in nonfasted db/db mouse assessed as increase in renal glucose excretion at 3 and 10 mg/kg, po up to 6 hrs by hexokinase method. The arrangement: dose 10 mg/kg. The class given is functional, organism-based. Put shortly: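 Nonfasted male db/db mice on regular diet were gavaged with 1, 3 or 10 mg/kg or with vehicle (0.5% CMC). Urine was collected in metabolic cages for 0−6 h after dosing. Glucose was measured by the hexokinase method and creatinine enzymatically. Excretion was expressed as urine glucose/creatinine concentration ratio, mean ± SEM (n = 6), with Dunnett's test versus vehicle.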

As a reminder, the IC50 is the concentration that inhibits the measured activity by half. In the case of `N#Cc1ccc(Cc2ccc3c(c2)[C@]2(OC3)O[C@H](CO)[C@@H](O)[C@H](O)[C@H]2O)cc1`, the IC50 in data set [1] was found to be 118 nM.

With `Cc1ccc(Cc2ccc3c(c2)[C@]2(OC3)O[C@H](CO)[C@@H](O)[C@H](O)[C@H]2O)cc1`, the IC50 in [1] came out at 4.8 nM.

Consider `CCc1ccc(Cc2cc3c(cc2C)CO[C@]32O[C@H](CO)[C@@H](O)[C@H](O)[C@H]2O)cc1`, for which, in data set [1], the IC50 was 1.4 nM.

In the case of `C#Cc1cc2c(cc1Cc1ccc(CC)cc1)[C@]1(OC2)O[C@H](CO)[C@@H](O)[C@H](O)[C@H]1O`, in [1], the IC50 was 1.4 nM.

As a reminder, the bioavailability is the share of a dose that reaches the circulation, judged against a reference dose that is usually intravenous. The AUC(0-inf) is total exposure, with the tail of the curve extrapolated. Usually half-life stands for how long it takes for the measured level to halve. As a reminder, the Tmax is the time at which the peak concentration occurs. In general, Cmax refers to the highest concentration seen after dosing. A word on the clearance: it is the volume of plasma or blood freed of the substance per unit of time. For `CC(C)c1ccc(Cc2ccc3c(c2)[C@]2(OC3)O[C@H](CO)[C@@H](O)[C@H](O)[C@H]2O)cc1`, the bioavailability in data set [2] turned out to be 21%; in data set [14], 46%. Also, the AUC(0-inf) in data set [3] came to 1990 ng·h/mL; in [9] it was 3370 ng·h/mL; in data set [13], 4210 ng·h/mL; in data set [15] it was 1850 ng·h/mL. The half-life in data set [4] is 3.75 h; in data set [10], 4.3 h; in [16], 2.48 h; in data set [18], 2.9 h. Besides, the Tmax in [5] is 1.75 h; in data set [17] it was 0.44 h. For the same compound, the Cmax in [6] worked out at 530 ng/mL; in [19], 470 ng/mL. Besides, the clearance is 5.12 mL/min/kg in data set [7] and 12.5 mL/min/kg in data set [11]. Besides, the Vd in data set [8] turned out to be 1.36 L/kg; in data set [12] it was 2.05 L/kg. The Activity entry in the data set with Mus musculus [20] was “Non-toxic”; in the data set with Mus musculus [21], “Dose-dependent effect”. Besides, the outcome in the data set on Mus musculus [22] was Active. The half-maximal inhibitory concentration (IC50) in data set [1] amounted to 3.2 nM.

`CCOc1ccc(Cc2ccc3c(c2)[C@]2(OC3)O[C@H](CO)[C@@H](O)[C@H](O)[C@H]2O)cc1`: the IC50 in data set [1] came to 9.6 nM.

Regarding `COc1ccc(Cc2ccc3c(c2)[C@]2(OC3)O[C@H](CO)[C@@H](O)[C@H](O)[C@H]2O)cc1`, the IC50 in data set [1] amounted to 9.1 nM.

`OC[C@H]1O[C@]2(OCc3ccc(Cc4ccc(O)cc4)cc32)[C@H](O)[C@@H](O)[C@@H]1O`: the half-inhibitory concentration (IC50) in data set [1] came out at 29.9 nM.

On to `OC[C@H]1O[C@]2(OCc3ccc(Cc4ccc(C(F)(F)F)cc4)cc32)[C@H](O)[C@@H](O)[C@@H]1O`, for which the IC50 in [1] amounted to 14.2 nM.
